Laboratory results as given in publication PMC3607822 (The Journal of General Physiology, 2013).
Changes are numbered by the printed parent chain.

Experiments:
[1] = molecular target: T1, CNGA3 C7K/R-A (K624A, K629A, R643A, R646A, K657A, K659A, R661A) channels (Homo sapiens, UniProt Q16281, K624A/K629A/K657A/K659A/R643A/R646A/R661A); test: Inside-out patch clamp, CNGA3 C7K/R-A; type: biochemical
T1 sequence (Q16281 1-694 K624A/K629A/R643A/R646A/K657A/K659A/R661A): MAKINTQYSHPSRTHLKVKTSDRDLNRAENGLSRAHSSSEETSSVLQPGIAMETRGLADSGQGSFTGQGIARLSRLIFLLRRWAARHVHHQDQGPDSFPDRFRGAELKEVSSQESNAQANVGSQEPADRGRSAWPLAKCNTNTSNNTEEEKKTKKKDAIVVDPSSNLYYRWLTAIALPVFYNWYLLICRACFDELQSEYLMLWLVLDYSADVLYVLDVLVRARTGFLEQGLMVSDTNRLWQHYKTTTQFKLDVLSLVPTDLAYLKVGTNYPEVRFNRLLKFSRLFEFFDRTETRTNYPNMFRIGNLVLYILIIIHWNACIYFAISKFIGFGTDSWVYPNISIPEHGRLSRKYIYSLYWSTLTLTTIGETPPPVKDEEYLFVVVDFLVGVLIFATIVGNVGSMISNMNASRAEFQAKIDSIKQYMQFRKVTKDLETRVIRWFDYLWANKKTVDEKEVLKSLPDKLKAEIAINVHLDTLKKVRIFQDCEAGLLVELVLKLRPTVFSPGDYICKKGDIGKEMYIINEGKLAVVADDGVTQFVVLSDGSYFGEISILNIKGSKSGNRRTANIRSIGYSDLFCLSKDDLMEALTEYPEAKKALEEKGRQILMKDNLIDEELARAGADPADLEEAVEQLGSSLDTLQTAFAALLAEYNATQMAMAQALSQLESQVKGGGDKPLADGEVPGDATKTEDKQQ

[2] = molecular target: T2, CNGA3 RR-QQ (R643Q, R646Q) channels (Homo sapiens, UniProt Q16281, R643Q/R646Q); test: Inside-out patch clamp, CNGA3 RR-QQ; type: biochemical
T2 sequence (Q16281 1-694 R643Q/R646Q): T1 sequence (Q16281 1-694 K624A/K629A/R643A/R646A/K657A/K659A/R661A) with A624K, A629K, A643Q, A646Q, A657K, A659K, A661R

[3] = molecular target: CNGA3 ΔN (51-107), 613X channels (Homo sapiens, UniProt Q16281, DEL51-107); test: Inside-out patch clamp, CNGA3 ΔN; type: biochemical
[4] = test system: tandem A3//N7R-A,613X heterodimer channels; test: Inside-out patch clamp, A3 WT//A3 N7R-A,613X tandem dimers; type: biochemical, human; details: from K1/2 and h before and after PIP3
[5] = molecular target: CNGA1 with CNGB3 channels (UniProt Q00194+Q9NQW8); test: Inside-out patch clamp, CNGA1 with CNGB3; type: biochemical, bovine, human; details: 1 µM PIP3
Chain of CNGA1 with CNGB3 channels (Q00194 whole entry): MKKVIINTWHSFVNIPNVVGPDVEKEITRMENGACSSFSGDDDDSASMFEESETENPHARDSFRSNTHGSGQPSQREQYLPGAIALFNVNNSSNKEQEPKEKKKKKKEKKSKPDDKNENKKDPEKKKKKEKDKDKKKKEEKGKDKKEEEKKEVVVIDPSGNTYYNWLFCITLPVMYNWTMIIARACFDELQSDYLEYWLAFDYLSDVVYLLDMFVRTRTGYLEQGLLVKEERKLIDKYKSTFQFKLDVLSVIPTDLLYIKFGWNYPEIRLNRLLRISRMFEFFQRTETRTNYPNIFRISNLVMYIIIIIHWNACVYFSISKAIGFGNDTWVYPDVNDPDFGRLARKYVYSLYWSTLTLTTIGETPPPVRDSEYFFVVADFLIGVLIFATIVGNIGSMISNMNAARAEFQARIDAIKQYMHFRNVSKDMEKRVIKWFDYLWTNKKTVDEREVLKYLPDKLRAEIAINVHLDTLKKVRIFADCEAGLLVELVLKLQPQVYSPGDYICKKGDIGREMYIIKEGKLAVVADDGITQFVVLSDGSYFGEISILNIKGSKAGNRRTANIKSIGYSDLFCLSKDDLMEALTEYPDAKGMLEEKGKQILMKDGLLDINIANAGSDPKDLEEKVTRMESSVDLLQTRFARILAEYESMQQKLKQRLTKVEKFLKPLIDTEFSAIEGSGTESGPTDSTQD
Chain of CNGA1 with CNGB3 channels (Q9NQW8 whole entry): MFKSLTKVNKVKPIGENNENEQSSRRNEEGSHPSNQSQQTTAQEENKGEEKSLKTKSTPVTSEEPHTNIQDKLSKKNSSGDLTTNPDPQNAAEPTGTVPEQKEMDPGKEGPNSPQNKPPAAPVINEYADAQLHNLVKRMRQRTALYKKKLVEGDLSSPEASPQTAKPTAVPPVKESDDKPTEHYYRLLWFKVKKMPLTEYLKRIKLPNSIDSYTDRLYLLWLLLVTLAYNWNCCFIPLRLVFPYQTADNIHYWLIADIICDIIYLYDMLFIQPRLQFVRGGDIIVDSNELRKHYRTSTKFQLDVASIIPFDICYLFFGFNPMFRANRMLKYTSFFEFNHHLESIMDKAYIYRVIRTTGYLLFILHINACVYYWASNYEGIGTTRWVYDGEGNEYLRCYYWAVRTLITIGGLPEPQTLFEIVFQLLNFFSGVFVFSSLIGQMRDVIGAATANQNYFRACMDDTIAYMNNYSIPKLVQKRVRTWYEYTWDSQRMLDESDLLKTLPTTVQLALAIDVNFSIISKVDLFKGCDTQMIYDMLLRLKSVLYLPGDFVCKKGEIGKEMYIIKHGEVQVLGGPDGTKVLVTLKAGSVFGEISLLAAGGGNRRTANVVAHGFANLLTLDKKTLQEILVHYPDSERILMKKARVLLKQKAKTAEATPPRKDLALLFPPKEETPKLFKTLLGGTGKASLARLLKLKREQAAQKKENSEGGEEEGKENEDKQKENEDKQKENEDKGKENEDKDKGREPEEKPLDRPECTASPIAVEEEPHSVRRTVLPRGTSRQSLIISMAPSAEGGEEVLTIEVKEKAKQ
How it was run: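 Subunit cRNAs (~20 ng, B in excess over A) injected into stage IV Xenopus oocytes; inside-out patches 2–7 d later, 20–22°C, symmetric 130 mM NaCl, 0.2 mM EDTA, 3 mM Hepes pH 7.2. Heteromer formation checked by 25 µM l-cis-diltiazem with 1 mM cGMP. diC8 phosphoinositides applied intracellularly in phosphatase-inhibitor cocktail. cGMP dose–response at +80 mV, leak-subtracted, Hill fit before/after for K1/2; mean ± SEM.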

GST fusion A3C7K/R-A = GST fusion A3C7K/R-A (Homo sapiens, UniProt Q16281, K624A/K629A/K657A/K659A/R643A/R646A/R661A); test: In vitro PIP3-agarose bead pull-down, A3C7K/R-A; type: binding; details: PIP3-agarose beads, anti-GST immunoblot; compared with A3C
How it was run: (§1)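 Recombinant GST fusions of channel fragments expressed in E. coli and purified; soluble fraction kept after 20,000 g, 4°C, 30 min. Protein (2 µg/ml) rocked with PIP3- or control agarose beads, 2 h, 4°C, in 10 mM Hepes pH 7.4, 50 mM NaCl, 2 mM EDTA, 0.25% Triton X-100, 0.25% NP-40. Five washes, elution in sample buffer, reducing SDS gel, anti-GST (1:2,000, overnight) immunoblot, chemiluminescence; […].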

GST fusion A3C-635X = GST fusion A3C-635X (Homo sapiens, UniProt Q16281); test: In vitro PIP3-agarose bead pull-down, A3C-635X; type: binding; details: PIP3-agarose beads, anti-GST immunoblot; compared with A3C
How it was run: as §1

GST fusion A3N7R-A = GST fusion A3N7R-A (Homo sapiens, UniProt Q16281, R101A/R103A/R72A/R75A/R81A/R82A/R86A); test: In vitro PIP3-agarose bead pull-down, A3N7R-A; type: binding; details: PIP3-agarose beads, anti-GST immunoblot; compared with A3N
How it was run: as §1

[6] = read-out: K1/2 cGMP, +80 mV, no PIPn

Hill coefficient ([1]; cGMP activation) | EC50 [1, 6] | Po max cGMP ([1]; saturating cGMP) | Hill coefficient ([2]; cGMP activation) | EC50 [2, 6] | Po max cGMP ([2]; saturating cGMP) | Hill coefficient ([3]; cGMP activation) | EC50 [3, 6] | regulation of K1/2 cGMP by PIP3 [5] | in vitro PIP3 binding (GST fusion A3C7K/R-A) | in vitro PIP3 binding (GST fusion A3C-635X) | in vitro PIP3 binding (GST fusion A3N7R-A) | Compound | change in the energetics of channel opening produced by PIP3 (ΔΔG) [4]
2.00 ± 0.00 (6) | 9.37 ± 0.29 µM | 0.92 ± 0.01 (4) | 2.00 ± 0.00 (3) | 7.45 ± 0.63 µM | 0.94 ± 0.01 (3) | 1.90 ± 0.06 (4) | 11.1 ± 2.28 µM |  |  |  |  | Nc1nc2c(ncn2[C@@H]2O[C@@H]3COP(=O)(O)O[C@H]3[C@H]2O)c(=O)[nH]1 [cGMP, cyclic guanosine monophosphate] | 
 |  |  |  |  |  |  |  | PIP3-sensitive | attenuated binding to PIP3 beads | attenuated binding to PIP3 beads | attenuated binding to PIP3 beads | phosphatidylinositol (3,4,5)-trisphosphate [PIP3] | 1.29 ± 0.08 kcal/mol
